# Laboratory results as given in ChEMBL document CHEMBL1126924, “R2 C-terminal peptide inhibition of mammalian and yeast ribonucleotide reductase” (J Med Chem, 1993).
# Key:
# [1] = target: T1, Ribonucleoside-diphosphate reductase large subunit (Mus musculus, UniProt P07742); assay: Inhibitory activity of compound against mammalian ribonucleotide reductase; Range is 9-15
# T1 sequence (P07742 whole entry): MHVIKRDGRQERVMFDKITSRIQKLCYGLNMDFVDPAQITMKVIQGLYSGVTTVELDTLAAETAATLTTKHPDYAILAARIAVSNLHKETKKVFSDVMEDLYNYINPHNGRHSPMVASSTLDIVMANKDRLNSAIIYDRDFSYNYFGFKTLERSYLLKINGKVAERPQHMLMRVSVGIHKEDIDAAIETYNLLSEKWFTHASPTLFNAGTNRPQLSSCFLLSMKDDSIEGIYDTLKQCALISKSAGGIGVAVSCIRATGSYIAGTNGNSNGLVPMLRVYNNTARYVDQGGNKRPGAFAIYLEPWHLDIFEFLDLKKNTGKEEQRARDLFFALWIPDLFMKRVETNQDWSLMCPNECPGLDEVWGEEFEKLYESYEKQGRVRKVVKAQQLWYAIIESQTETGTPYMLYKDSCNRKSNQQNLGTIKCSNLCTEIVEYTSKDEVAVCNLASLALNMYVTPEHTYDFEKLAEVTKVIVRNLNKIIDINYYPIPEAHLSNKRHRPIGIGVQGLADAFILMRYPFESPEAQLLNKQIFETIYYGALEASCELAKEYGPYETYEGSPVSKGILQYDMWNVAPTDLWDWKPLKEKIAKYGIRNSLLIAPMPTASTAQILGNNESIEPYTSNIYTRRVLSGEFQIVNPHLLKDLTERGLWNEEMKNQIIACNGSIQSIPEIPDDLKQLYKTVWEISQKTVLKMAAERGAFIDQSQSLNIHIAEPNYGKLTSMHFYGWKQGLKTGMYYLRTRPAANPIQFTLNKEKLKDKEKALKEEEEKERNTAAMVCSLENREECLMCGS
# Outline: (§1)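 Calf thymus R1 (1 μg) with cloned mouse R2 (2 μg) expressed in E. coli from pET-M2. CDP reduction was run at 35 °C with DTT as reductant. [³H]dCDP was separated on aminophenylboronate and counted by scintillation.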
# [2] = target: T1, Ribonucleoside-diphosphate reductase large subunit; assay: Inhibitory activity of compound against mammalian ribonucleotide reductase; Range is 364-460; outline: as §1
# [3] = target: T1, Ribonucleoside-diphosphate reductase large subunit; assay: Inhibitory activity of compound against mammalian ribonucleotide reductase; Range is 110-230; outline: as §1
# [4] = target: T1, Ribonucleoside-diphosphate reductase large subunit; assay: Inhibitory activity of compound against mammalian ribonucleotide reductase; Range is 29-30; outline: as §1
# [5] = target: T1, Ribonucleoside-diphosphate reductase large subunit; assay: Inhibitory activity of compound against mammalian ribonucleotide reductase; Range is 48-58; outline: as §1
# [6] = target: T1, Ribonucleoside-diphosphate reductase large subunit; assay: Inhibitory activity of compound against mammalian ribonucleotide reductase; Range is 8-20; outline: as §1
# [7] = target: T1, Ribonucleoside-diphosphate reductase large subunit; assay: Inhibitory activity of compound against mammalian ribonucleotide reductase; Range is 32-38; outline: as §1
# [8] = target: T1, Ribonucleoside-diphosphate reductase large subunit; assay: Inhibitory activity of compound against mammalian ribonucleotide reductase; Range is 286-336; outline: as §1
# [9] = target: T1, Ribonucleoside-diphosphate reductase large subunit; assay: Inhibitory activity of compound against mammalian ribonucleotide reductase; Range is 25-29; outline: as §1
# [10] = target: T1, Ribonucleoside-diphosphate reductase large subunit; assay: Inhibitory activity of compound against mammalian ribonucleotide reductase; Range is 450-620; outline: as §1
# [11] = target: T1, Ribonucleoside-diphosphate reductase large subunit; assay: Inhibitory activity of compound against mammalian ribonucleotide reductase; Range is 34-35; outline: as §1
# [12] = target: Ribonucleoside-diphosphate reductase RR1 (Homo sapiens) (UniProt P23921+Q7LG56+P31350); assay: Relative inhibitory potency against mammalian ribonucleotide reductase; type: protein-complex assay
# [13] = target: T1, Ribonucleoside-diphosphate reductase large subunit; assay: Inhibitory activity of compound against mammalian ribonucleotide reductase; Range is 40-42; outline: as §1
# [14] = target: T1, Ribonucleoside-diphosphate reductase large subunit; assay: Inhibitory activity of compound against mammalian ribonucleotide reductase; Range is 35-40; outline: as §1
molecule,measurement,setting,value
CC(=O)N[C@@H](CC(N)=O)C(=O)N[C@@H](CO)C(=O)N[C@@H](Cc1ccccc1)C(=O)N[C@H](C(=O)N[C@@H](CC(C)C)C(=O)N[C@@H](CC(=O)O)C(=O)N[C@@H](C)C(=O)N[C@@H](CC(=O)O)C(=O)N[C@@H](Cc1ccccc1)C(=O)O)[C@@H](C)O,IC50,[1],9 µM
CC(=O)N[C@@H](Cc1ccccc1)C(=O)N[C@H](C(=O)N[C@@H](CC(C)C)C(=O)N[C@@H](CC(=O)O)C(=O)N[C@@H](Cc1ccccc1)C(=O)O)[C@@H](C)O,IC50,[2],364 µM
CC(=O)N[C@@H](Cc1ccccc1)C(=O)N[C@H](C(=O)N[C@@H](CC(C)C)C(=O)N[C@@H](CC(=O)O)C(=O)NCC(=O)N[C@@H](CC(=O)O)C(=O)N[C@@H](Cc1ccccc1)C(=O)O)[C@@H](C)O,IC50,[3],110 µM
CC(=O)N[C@@H](Cc1ccccc1)C(=O)N[C@H](C(=O)N[C@@H](CC(C)C)C(=O)N[C@@H](CC(=O)O)C(=O)N[C@@H](C)C(=O)N[C@@H](CC(C)C)C(=O)N[C@@H](Cc1ccccc1)C(=O)O)[C@@H](C)O,IC50,[4],29 µM
CC(=O)N[C@@H](Cc1ccccc1)C(=O)N[C@H](C(=O)N[C@@H](Cc1ccccc1)C(=O)N[C@@H](CC(=O)O)C(=O)N[C@@H](C)C(=O)N[C@@H](CC(=O)O)C(=O)N[C@@H](Cc1ccccc1)C(=O)O)[C@@H](C)O,IC50,[5],48 µM
CC(=O)N[C@@H](CO)C(=O)N[C@@H](Cc1ccccc1)C(=O)N[C@H](C(=O)N[C@@H](CC(C)C)C(=O)N[C@@H](CC(=O)O)C(=O)N[C@@H](C)C(=O)N[C@@H](CC(=O)O)C(=O)N[C@@H](Cc1ccccc1)C(=O)O)[C@@H](C)O,IC50,[6],8 µM
CC(=O)N[C@@H](Cc1ccccc1)C(=O)N[C@H](C(=O)N[C@@H](CC(C)C)C(=O)N[C@@H](CC(=O)O)C(=O)N[C@@H](C)C(=O)N[C@@H](CC(N)=O)C(=O)N[C@@H](Cc1ccccc1)C(=O)O)[C@@H](C)O,IC50,[7],32 µM
CC(=O)N[C@@H](Cc1ccccc1)C(=O)N[C@H](C(=O)N[C@@H](CC(C)C)C(=O)N[C@@H](C)C(=O)N[C@@H](C)C(=O)N[C@@H](CC(=O)O)C(=O)N[C@@H](Cc1ccccc1)C(=O)O)[C@@H](C)O,IC50,[8],286 µM
CC(=O)N[C@@H](Cc1ccccc1)C(=O)N[C@H](C(=O)N[C@@H](CC(C)C)C(=O)N[C@@H](CC(N)=O)C(=O)N[C@@H](C)C(=O)N[C@@H](CC(=O)O)C(=O)N[C@@H](Cc1ccccc1)C(=O)O)[C@@H](C)O,IC50,[9],25 µM
CC(=O)N[C@@H](Cc1ccccc1)C(=O)N[C@H](C(=O)N[C@@H](CC(C)C)C(=O)N[C@@H](CC(=O)O)C(=O)N[C@@H](C)C(=O)N[C@@H](CCC(=O)O)C(=O)N[C@@H](Cc1ccccc1)C(=O)O)[C@@H](C)O,IC50,[10],450 µM
CC(=O)N[C@@H](Cc1ccccc1)C(=O)N[C@H](C(=O)N[C@@H](CC(C)C)C(=O)N[C@@H](CC(=O)O)C(=O)N[C@@H](C)C(=O)N[C@@H](C)C(=O)N[C@@H](Cc1ccccc1)C(=O)O)[C@@H](C)O,IC50,[11],34 µM
Ac-FSLDADF-OH,RI,[12],25%
same,IC50,[13],40 µM
Ac-FALDADF-OH,RI,[12],24%
same,IC50,[14],35 µM
